Rows were chosen to be rich in hits. Some 2.2% of all compounds tested hit in one or more screens of this group.
LEDGF integ inh: blocks HIV-1 LEDGF/p75-dependent DNA integration. TR-FRET IN-LEDGF/p75 DNA integration, Eu/Cy5. inhibition, % at 3.7 µM. hit rate 0.64% among 370,000. AID 743269;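 active = inhibition above the screen-wide mean plus 3 SD, cut at about 13% in these data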;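 note: signal is the Cy5 over europium emission ratio at 671 and 618 nm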
SIAE primary: blocks human sialic acid acetylesterase. AID 1053197. SIAE FP-Rh probe binding, fluorescence polarization. Q9HAT2. inhibition, % at 9.66 µM. hit rate 0.69% among 370,000;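 active = inhibition above a cutoff: mean of compounds within the control limits plus 3 SD of those, cut at about 17% in these data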
TCR CD3 inh: human TCR-CD3 binding inhibition | TAMRA-labeled TCR probe fluorescence, biochemical | inhibition, % at 9.4 µM | hit rate 0.37% among 360,000 | AID 651800; in the data active = inhibition above about 19%;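 note: recombinant mutant TCR 2C K166C tagged with TAMRA read by polarization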
TDP2 inh: blocks human TDP2 phosphodiesterase activity; O95551; recombinant TDP2, T5PNP hydrolysis, p-nitrophenol absorbance 415 nm; inhibition, % at 12.8 µM; hit rate 0.34% among 370,000;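 active = inhibition above the mean of all tested compounds plus 3 SD, set per campaign, cut at about 25% in these data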
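Test system: Human TDP2 enzyme | Reagent: 5 mM T5PNP | Compound dosing: 12.8 µM single point, 1% DMSO | Incubation: Enzyme reaction with compound for 2 h at 37 °C | Technique: p-Nitrophenol epi absorbance | Read-out: % inhibition relative to enzyme-containing and enzyme-free wells | Benchmarks: High control without enzyme, low control DMSO plus TDP2 | Replicates: Singlicate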
HTRA1 inhibitor: inhibitors of human serine peptidase HTRA1; hit rate 0.5% among 340,000; inhibition, % at 5.96 µM; Q92743; AID 504803; recombinant HTRA1, FP-rhodamine activity-based probe, fluorescence polarization; in the data active = inhibition above about 36%
mABHD4 FP: inhibitors of mouse ABHD4 | Q8VD66 | purified mABHD4, FP-Rh probe fluorescence polarization | inhibition, % at 8.92 µM | hit rate 0.54% among 370,000;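 active = inhibition exceeding the mean over every tested compound plus 3 SD, cut at about 30% in these data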
Target sequence (Q8VD66 whole entry, looked up): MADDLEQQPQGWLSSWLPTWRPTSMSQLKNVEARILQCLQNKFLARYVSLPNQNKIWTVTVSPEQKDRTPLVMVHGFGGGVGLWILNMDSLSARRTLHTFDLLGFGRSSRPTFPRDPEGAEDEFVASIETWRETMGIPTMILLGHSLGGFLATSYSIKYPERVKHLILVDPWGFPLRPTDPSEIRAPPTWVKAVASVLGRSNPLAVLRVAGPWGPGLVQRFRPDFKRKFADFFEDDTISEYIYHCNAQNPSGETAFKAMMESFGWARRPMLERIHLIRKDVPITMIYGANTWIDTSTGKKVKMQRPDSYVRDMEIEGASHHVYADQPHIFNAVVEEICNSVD
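Assay system: wild-type mouse ABHD4 protein; compound: single nominal dose of 8.92 µM, 0.89% DMSO final; schedule: 45 min + 60 min at 25 °C; measured by: FP readout, ex 525 nm / em 598 nm; evaluation: % inhibition of FP-Rh probe binding versus controls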
IN multimer up: counter-screen for LEDGF/p75 integration inhibitors: HIV-1 integrase multimerization activators; shares compounds with LEDGF integ inh; TR-FRET HIV-1 integrase multimerization, biochemical; activation, % at 7.7 µM; hit rate 17% among 2,000; in the data active = activation above about 8.9%
TRFRET interf: counter-screen for LEDGF/p75 integration inhibitors: TR-FRET optical interference; 2,000 tested, under 10 active; inhibition, % at 7.7 µM; shares compounds with LEDGF integ inh; TR-FRET optical interference counterscreen, HIV-1 IN multimerization;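 active = inhibition above the mean over all tested compounds plus 3 SD, which no compound reached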
IN-LEDGF confirm: LEDGF/p75-dependent HIV-1 integration inhibition, confirmation | shares compounds with LEDGF integ inh | TR-FRET LEDGF/p75-dependent HIV-1 integration, biochemical | inhibition, % at 3.7 µM | hit rate 36% among 2,000; in the data active = inhibition above about 14%
Hits are given with their value; n = inactive; x = no result given.

SMILES	LEDGF integ inh	SIAE primary	TCR CD3 inh	TDP2 inh	HTRA1 inhibitor	mABHD4 FP	IN multimer up	TRFRET interf	IN-LEDGF confirm
C[C@H](O)[C@@H]1C(=O)N2CCc3ccc(-c4ccccc4)cc3[C@@H]2C[C@@H]1N(C)C(=O)c1ccco1	n	n	n	n	n	n	x	x	x
C=CCNC(=S)N/N=C(\C)c1ccc(OC)cc1	16	n	n	n	n	n	n	n	n
C[C@H]1[C@H](c2ccccc2)Oc2cc(Br)ccc2S(=O)(=O)N1Cc1ccc(Cl)cc1	n	n	n	n	x	n	x	x	x
Oc1cccc(Nc2ccccc2)c1	16	n	n	n	n	n	26	n	n
O=C(NCc1ccccn1)c1[nH]c(C(F)(F)F)nc1-c1ccccc1	n	n	n	n	x	n	x	x	x
O=C(O)c1ccc2[nH]c3c(c2c1)CSCC3	x	x	x	x	n	x	x	x	x
O=C(c1cccc(NS(=O)(=O)c2ccccc2)c1)N1CCN(c2ccccc2)CC1	n	n	n	n	n	n	x	x	x
C=C(C)C(=O)Nc1cccc(C2=NOC3(C2)C[C@@H](C(N)=O)N(C(=O)[C@H]2CCC(=O)N2)C3)c1 (some centres not stated)	28	n	n	n	n	n	n	n	24
COC(=O)c1c(NC(=O)CN2CCC3(O)CCCCC3C2c2cc(OC)ccc2OC)sc(C)c1C (configuration not stated)	15	n	n	n	n	n	n	n	n
Cc1ccc(S(=O)(=O)NC2=NCN(CCN3CCOCC3)CN2)cc1	22	n	n	n	n	n	n	n	n
C=CCON1C(=O)C(=O)N(OCC=C)[C@H]2CCCC[C@H]21	81	n	n	n	x	n	n	n	n
Cc1ccc2nc(NNC(=O)c3ccc4c(c3)OCCO4)sc2c1	n	n	n	n	n	n	x	x	x
Cn1c(=O)oc2cc(S(=O)(=O)N3CCC(C(=O)NCCc4ccccc4)CC3)ccc21	n	n	n	n	n	n	x	x	x
O=C(O)c1cccc(-c2ccc(/C=c3/sc4nc5ccccc5n4c3=O)o2)c1	46	n	n	n	n	n	11	n	20
CCc1ccc(OC(=O)/C=C/c2ccco2)cc1	15	n	n	n	n	n	n	n	n
CCCCn1c(N)c(N(CC)C(=O)CSc2nnnn2-c2cc(C)ccc2C)c(=O)[nH]c1=O	n	n	n	n	n	n	x	x	x
COc1ccc(/C=C2\CCc3c2nc2ccccc2c3C(=O)O)cc1OC	15	n	n	n	n	n	n	n	22
CCn1c2ccccc2c2cc(NC(=O)COC(=O)c3cccc(OC)c3)ccc21	n	n	x	n	x	n	x	x	x
Oc1ccc(/C=N/N=C/c2ccc(O)cc2)cc1	n	n	n	n	n	n	x	x	x
CCOc1ccc(S(=O)(=O)NCCC(=O)N2CCN(c3ncccn3)CC2)cc1	77	n	n	n	n	n	n	n	n
COc1ccc(CCN(C(=O)c2snc(C(N)=O)c2N)C(C)C(=O)NC2CCCCC2)cc1OC (configuration not stated)	n	n	n	n	n	n	x	x	x
COC(=O)[C@]12C[C@H](CC(=O)NCc3ccc(C)o3)C(=O)N(Cc3ccc4c(c3)OCO4)C1=C[C@H](C(C)C)O[C@@H]2C1CC1	n	n	x	n	x	n	x	x	x
CC(=O)N(/N=C1\Sc2ccccc2C1=O)c1ccc(C)cc1C	n	n	n	n	n	n	x	x	x
N#Cc1ccc(C(=O)N(Cc2ccccc2)c2ccccc2)cc1	14	n	n	n	n	n	n	n	n
O=C(CCO)c1ccc(O)cc1	32	n	27	n	n	n	54	n	71
SMILES	LEDGF integ inh	SIAE primary	TCR CD3 inh	TDP2 inh	HTRA1 inhibitor	mABHD4 FP	IN multimer up	TRFRET interf	IN-LEDGF confirm
N=C1/C(=C\c2coc3ccccc3c2=O)C(=O)N=C2SC=CN12	15	n	n	n	n	n	n	n	26
Cc1ccc(OCC(=O)Nc2ccc3c(c2)nc(CCN2CCN(c4ccccn4)CC2)n3C)cc1	n	n	n	n	n	n	x	x	x
Cc1cc(=O)c2c(O)c(O)ccc2o1	14	n	n	n	n	n	9.6	n	n
COC(=O)c1sc(S(=O)(=O)NC(Cc2ccccc2)C(=O)O)c(C(=O)OC)c1C (configuration not stated)	n	n	n	n	n	n	x	x	x
CCc1ccc(CN2CCC(CO)(CC3CCCCO3)CC2)o1 (configuration not stated)	13	n	n	n	n	n	n	n	n
Cc1ccc(S(=O)(=O)Oc2ccccc2[N+](=O)[O-])cc1	35	n	n	n	n	n	n	n	n
FC(F)(F)c1cccc(OCCOCCn2cncn2)c1	21	n	n	n	n	n	n	n	n
COc1ccc(CNc2ccccc2)cc1Br	22	n	n	n	n	n	n	n	n
Cc1cccc(-c2cccc3c4c([nH]c23)[C@@H]2C[C@H](N(C)C(=O)c3ccccc3C)[C@H]([C@H](C)O)CN2CC4)c1	n	n	x	n	x	n	x	x	x
CC(=O)NC(c1ccco1)c1ccc2cccnc2c1O (configuration not stated)	x	x	x	x	n	x	x	x	x
CC(=O)c1cc(-c2cccc(C#N)c2)c(=O)n2c1CCC2	n	n	x	n	x	n	x	x	x
Cc1ccc(NC(=O)C2CCCN2C(=O)NC2CCCCC2)cc1C (configuration not stated)	53	n	n	n	n	n	n	n	n
Cc1ccc(NC(=S)N/N=C2\CC(C)(C)Oc3ccc(O)cc32)cc1	n	n	n	n	n	n	x	x	x
Cc1ccc(Cc2c(-c3ccc(Br)cc3)nc3ccc(Cl)cn23)cc1	14	n	n	n	x	n	n	n	n
O=C(CSc1nnc(CNC(=O)c2cccc(C(F)(F)F)c2)o1)NC1CCCC1	45	n	n	n	n	n	n	n	n
O=C(/C=C/c1cccs1)Nc1scc(-c2ccccc2)c1C(=O)O	23	n	n	n	n	n	n	n	35
CCn1c(=O)c(C(=O)CN2CCN(S(=O)(=O)c3cc(C)ccc3C)CC2)c(N)n(Cc2ccccc2)c1=O	50	n	n	n	n	n	n	n	n
CCOc1ccc(N=Cc2ccc([N+](=O)[O-])cc2)c(O)c1	20	n	n	n	n	35	11	n	n
O=C(CCSc1ccccc1)Nc1nnc(-c2ccccc2)o1	16	n	n	n	n	n	n	n	n
Cc1ccc2nc(-c3ccc(C#N)cc3)c(Cc3cccc(Cl)c3)n2c1	n	n	n	n	x	n	x	x	x
CC(C)(O)CNC(=O)C(Cc1ccccc1)N1C(=O)c2ccccc2C1=O (configuration not stated)	77	n	n	n	n	n	n	n	n
COC(=O)c1ccc(NC(=S)N2CCN(CCO)CC2)cc1	n	n	n	n	n	n	x	x	x
O=C(O)c1ccccc1NS(=O)(=O)c1ccc(NN=Cc2ccccc2F)c([N+](=O)[O-])c1	n	n	n	n	n	n	x	x	x
Cc1ccc(C=C2C(=O)c3ccccc3C2=O)o1	n	n	n	n	n	n	x	x	x
